From ChEMBL document CHEMBL3875191, “Enhanced potency of bivalent small molecule gp41 inhibitors” (Bioorg Med Chem, 2017) come the findings set out here.

Series [1] can be described thus: Inhibition of fluorescently labeled C-terminal HR2 probe peptide binding to wild type HIV-1 Fe(env2.0)3 peptide model of gp41 hydrophobic pocket at compound to protein ratio of 1:1 by fluorescence assay. Also noted: species or system Human immunodeficiency virus 1.
Series [2] can be described thus: (§1) Inhibition of HIV1 gp41-induced cell-cell fusion between HXB2 viral envelope expressing human HL2/3 cells to CXCR4-tropic expressing TZM-bl cells after 6 hrs by LTR luciferase reporter gene assay. Format: cell-based. To be noted: Human immunodeficiency virus 1, HL2/3, 6 h. The method in brief:
(§2)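 TZM-bl target cells (CD4, CCR5, CXCR4; HIV-1 LTR-driven firefly luciferase) at 25,000/well, cultured overnight, then given serially diluted inhibitor. 50,000 HL2/3 effector cells (HXB2 Env, Tat, Rev) were added and fusion ran 6 h in reduced-serum medium with 1% DMSO final. Luciferase was read, with 1% DMSO controls with and without HL2/3, in triplicate.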
In general terms: In a reporter assay the amount or activity of a reporter protein is the signal.

Series [3] can be described thus: Ratio of Kd for wild type HIV-1 Fe2(env2.0)3 peptide model of gp41 hydrophobic pocket assessed as dissociation constant for first binding interaction to Ka for wild type HIV-1 Fe2(env2.0)3 peptide model of gp41 hydrophobic pocket assessed as association constant for first binding interaction. The arrangement: species or system Human immunodeficiency virus 1.
Series [4] is described as follows: Cytotoxicity against human HL2/3 cells assessed as decrease in cell viability by alamar blue/presto blue assay. Format: toxicity, cell-based. Put shortly:
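Cell viability read with resazurin reagent (Alamar Blue or Presto Blue) under the same culture conditions as cell-cell fusion. TZM-bl targets (25,000/well, cultured overnight) with serially diluted compound, plus 50,000 HL2/3 effectors/well. 6 h in reduced-serum medium, 1% DMSO final.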
Background: Alamar Blue is a resazurin reagent that responds to reducing activity.

Series [5] is described as follows: (§3) Inhibition of HIV1 3B gp41-induced virus-cell fusion between HIV1 3B to MAGI cells expressing CXCR4-tropic treated 3 hrs post infection measured after 48 hrs by beta-galactosidase based chemiluminescence assay. The settings on record: Human immunodeficiency virus 1, 3B.
Series [6] concerns Human immunodeficiency virus 1. The series is described as follows: Binding affinity to wild type HIV-1 Fe2(env2.0)3 peptide model of gp41 hydrophobic pocket at compound to peptide ratio of 1:1 by surface plasmon resonance assay. The method in brief:
(§4)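 CM5 chip activated with EDC/NHS then PDEA; FeII(envC)3 (bpy-HR1 peptide ending in D-Cys, 5 µM in 25 mM Tris-acetate pH 7.0) coupled by disulfide. Blocked with L-cysteine, then washed with 1 mM ferrous ammonium sulfate. Reference surface lacked receptor. Analytes run at 0.098–50 µM in 20 mM Hepes, 150 mM NaCl, pH 7.0, 1% DMSO. Association 60 s, dissociation 300 s, DMSO bracketing. Kinetics fit to Langmuir 1:1 and 1:2 models.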
(In general: SPR reads the build-up and loss of mass on a sensor chip optically.)

Series [7] in a line: Inhibition of fluorescently labeled C-terminal HR2 probe peptide binding to wild type HIV-1 Fe(env2.0)3 peptide model of gp41 hydrophobic pocket assessed as inhibition constant for second binding interaction at compound to protein ratio of 1:2 by fluorescence assay. Also noted: species or system Human immunodeficiency virus 1.
The nature of series [8]: Inhibition of fluorescently labeled C-terminal HR2 probe peptide binding to wild type HIV-1 Fe(env2.0)3 peptide model of gp41 hydrophobic pocket assessed as inhibition constant for first binding interaction at compound to protein ratio of 1:2 by fluorescence assay. The arrangement: species or system Human immunodeficiency virus 1.
The test system of series [9] is MAGI. In words: (§5) Inhibition of HIV1 Ba-L gp41-induced virus-cell fusion between HIV1 Ba-L to MAGI cells expressing CCR5-tropic treated 3 hrs post infection measured after 48 hrs by beta-galactosidase based chemiluminescence assay. To be noted: Human immunodeficiency virus 1.
Series [10] in a line: as §5. To be noted: Human immunodeficiency virus 1, Ba-L.
For series [11], the system named is MAGI. Described as §3. To be noted: Human immunodeficiency virus 1.
A further series concerns HL2/3. The description is as §1. Format: cell-based. To be noted: Human immunodeficiency virus 1. The method in brief:
as §2

Series [12] deals with Human immunodeficiency virus 1. The series is described as follows: Binding affinity to wild type HIV-1 HXB2 Fe2(env2.0)3 peptide model of gp41 hydrophobic pocket at >10 uM by surface plasmon resonance assay. Put shortly: as §4
Series [13] concerns Human immunodeficiency virus 1. In words: Binding affinity to wild type HIV-1 HXB2 Fe2(env2.0)3 peptide model of gp41 hydrophobic pocket at <10 uM by surface plasmon resonance assay. The method in brief:
as §4

Calls of active or inactive are those of the source. The calls are words filed in the database; no cut-off is given here. A value given as a limit tells only on which side of the number the result lay.

A word on the Ki: it is the equilibrium dissociation constant of an inhibitor or competing ligand from its target. What is called IC50 is the concentration needed to halve the response being measured. A higher IC50 goes with weaker potency in that assay. Broadly, the Kd is the constant that tells how readily two partners part at equilibrium. In general, CC50 refers to the concentration at which the toxic effect on the cells reaches its halfway point. For the compound `O=C(CCC(=O)Nc1ccc(C(=O)N[C@@H](Cc2c[nH]c3ccccc23)C(=O)O)cc1OCc1ccc(Cl)cc1)NCCOCCOCCOCCNC(=O)CCC(=O)Nc1ccc(C(=O)N[C@@H](Cc2c[nH]c3ccccc23)C(=O)O)cc1OCc1ccc(Cl)cc1`, the Ki in [1] was in the range of 5.3 to 8.5 µM. The IC50 in [2] worked out at 0.4 µM; in [5] it was 5.1 µM. For the same compound, the Kd in series [3] is 43 µM. Further, the CC50 in [4] was above 100 µM. Further, in series [6], the RUmax was found to be 157.

Take `Nc1ccc(C(=O)N[C@@H](Cc2c[nH]c3ccccc23)C(=O)O)cc1OCc1ccc(Cl)cc1`: the Ki in series [1] amounted to 15 µM. In addition, it took 24 µM to reach half-maximal inhibition in series [2] (IC50). In addition, in series [4], the CC50 was above 50 µM. Also, the RUmax in series [6] was 56.

Broadly, the IC90 is the concentration at which the effect reaches the 90% level. A higher IC90 goes with a need for much substance. On to `O=C(CCC(=O)Nc1ccc(C(=O)N[C@@H](Cc2c[nH]c3ccccc23)C(=O)O)cc1OCCc1c[nH]c2ccccc12)NCCOCCOCCOCCNC(=O)CCC(=O)Nc1ccc(C(=O)N[C@@H](Cc2c[nH]c3ccccc23)C(=O)O)cc1OCCc1c[nH]c2ccccc12`, for which the inhibition constant (Ki) was 1 to 2.3 µM in series [1], 0.2 µM in [7] and 20 µM in series [8]. Besides, the IC50 in [2] was 0.6 µM; in series [10], 3.6 µM; in series [5], 3.8 µM. Moreover, in [3], the Kd was found to be 32 µM. For the same compound, the IC90 in the series on MAGI [9] is above 100 µM; with MAGI [11], 70 µM. Besides, the CC50 in series [4] is above 100 µM. In [6], the RUmax turned out to be 160.

For the compound `O=C(CCc1c[nH]c2ccccc12)NCCCCCC(=O)Nc1ccc(C(=O)N[C@@H](Cc2c[nH]c3ccccc23)C(=O)O)cc1OCCc1c[nH]c2ccccc12`, the Ki in series [1] was found to be 1.2 µM. For the same compound, the IC50 in series [2] is 1.3 µM; in series [10], 13.7 µM; in series [5], 17.3 µM. For the same compound, the values for the IC90 with MAGI [9] and in the series on MAGI [11] were 31.1 µM and 30.5 µM, respectively. In addition, the CC50 in series [4] was above 100 µM. In addition, the RUmax in series [6] was found to be 95.

For the compound `Nc1ccc(C(=O)N[C@@H](Cc2c[nH]c3ccccc23)C(=O)O)cc1OCCc1c[nH]c2ccccc12`, the Ki in series [1] amounted to 7.2 µM. Further, the IC50 was 22 µM in [2], above 50 µM in series [10] and above 50 µM in series [5]. For the same compound, the IC90 with HL2/3 is 80 µM; in the series with MAGI [9], above 50 µM; in the series on MAGI [11], above 50 µM. Further, the result in [12] and in series [13] was Active. Further, in [4], the CC50 was above 50 µM. Moreover, in series [6], the RUmax is 59.

Consider `O=C(CCc1c[nH]c2ccccc12)NCCCCCC(=O)Nc1ccc(C(=O)N[C@@H](Cc2c[nH]c3ccccc23)C(=O)O)cc1OCc1ccc(Cl)cc1`, for which the Ki in series [1] came out at 3.4 µM. For the same compound, the IC50 in [2] stood at 2.2 µM; in series [10], 13 µM; in series [5] it was 14.3 µM. For the same compound, the IC90 with MAGI [9] turned out to be 26.5 µM; in the series with MAGI [11], 27.1 µM. The CC50 in series [4] is above 100 µM. Besides, the RUmax in series [6] was 93.
